Data from paper PMC3796951 (Psychopharmacology, 2012).
pKi: −log10 of the molar value. Where a name gives a salt, the structure may show the parent alone. Read-outs that look alike come from different tables or passages of the source.

Legend:
[1] = biological target: α1A (Homo sapiens, UniProt P35348); experiment: Radioligand binding
[2] = biological target: α1B (Homo sapiens, UniProt P35368); experiment: Radioligand binding
[3] = biological target: α1D (Homo sapiens, UniProt P25100); experiment: Radioligand binding
[4] = biological target: α2A (Homo sapiens, UniProt P08913); experiment: Radioligand binding
[5] = biological target: α2C (Homo sapiens, UniProt P18825); experiment: Radioligand binding
[6] = biological target: β2 (Homo sapiens, UniProt P07550); experiment: Radioligand binding
[7] = biological target: D3 (Rattus norvegicus, UniProt P19020); experiment: Radioligand binding
[8] = biological target: H1 (Homo sapiens, UniProt P35367); experiment: Radioligand binding
[9] = biological target: H2 (Homo sapiens, UniProt P25021); experiment: Radioligand binding
[10] = biological target: SERT (Homo sapiens, UniProt P31645); experiment: Radioligand binding
[11] = biological target: Sigma-2 (Rattus norvegicus, UniProt Q5U3Y7); experiment: Radioligand binding
[12] = biological target: D1 (Homo sapiens, UniProt P21728); experiment: Radioligand binding
[13] = biological target: D2 (Homo sapiens, UniProt P14416); experiment: Radioligand binding
[14] = biological target: D4 (Homo sapiens, UniProt P21917); experiment: Radioligand binding
[15] = biological target: D5 (Homo sapiens, UniProt P21918); experiment: Radioligand binding
[16] = biological target: DAT (Homo sapiens, UniProt Q01959); experiment: Radioligand binding
[17] = biological target: NET (Homo sapiens, UniProt P23975); experiment: Radioligand binding
[18] = biological target: β1 (Homo sapiens, UniProt P08588); experiment: Radioligand binding
[19] = biological target: β3 (Homo sapiens, UniProt P13945); experiment: Radioligand binding
[20] = biological target: DOR (Homo sapiens, UniProt P41143); experiment: Radioligand binding
[21] = biological target: MOR (Homo sapiens, UniProt P35372); experiment: Radioligand binding
[22] = biological target: KOR (Homo sapiens, UniProt P41145); experiment: Radioligand binding
[23] = biological target: EP3 (Homo sapiens, UniProt P43115); experiment: Radioligand binding
[24] = biological target: EP4 (Homo sapiens, UniProt P35408); experiment: Radioligand binding
[25] = biological target: H3 (Homo sapiens, UniProt Q9Y5N1); experiment: Radioligand binding
[26] = biological target: H4 (Homo sapiens, UniProt Q9H3N8); experiment: Radioligand binding
[27] = biological target: M1 (Homo sapiens, UniProt P11229); experiment: Radioligand binding
[28] = biological target: M2 (Homo sapiens, UniProt P08172); experiment: Radioligand binding
[29] = biological target: M3 (Homo sapiens, UniProt P20309); experiment: Radioligand binding
[30] = biological target: M4 (Homo sapiens, UniProt P08173); experiment: Radioligand binding
[31] = biological target: M5 (Homo sapiens, UniProt P08912); experiment: Radioligand binding
[32] = biological target: sigma-1 (Homo sapiens, UniProt Q99720); experiment: Radioligand binding
[33] = system: Male Sprague–Dawley rats; experiment: Behavioral Pattern Monitor; type: in vivo, rat
Procedure, shortened: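 Male Sprague–Dawley rats (250–275 g at arrival), pair-housed under a reverse 12-h light–dark cycle, were handled the day before testing and were naïve to the BPM. Pargyline (0 or 10 mg/kg) was given 20 min before the test compound; all dosing was s.c. at 1 ml/kg, n=7–8. Ten min after dosing, rats were placed in the BPM and monitored for 60 min in darkness. Crossings between eight sectors were counted in 10-min bins, and spatial d was derived from X–Y paths.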

[34] = biological target: [3H]DOB-labeled 5-HT2A receptors; conditions: [3H]DOB-labeled 5-HT2A receptors (agonist high-affinity state) ref Egan et al. 2000; cited from earlier work
[35] = system: humans; conditions: hallucinogenic activity, parenteral ref Shulgin and Shulgin 1997; cited from earlier work
[36] = system: 5-HT2A receptor; conditions: higher affinity than 5-MeO-DMT ref Roth et al. 1997; Egan et al. 2000; cited from earlier work
[37] = system: MAOA; conditions: pargyline 10 mg/kg, s.c. ref Ortmann et al. 1984; cited from earlier work
[38] = system: MAOB; conditions: pargyline 10 mg/kg, s.c. ref Ortmann et al. 1984; cited from earlier work
[39] = Experiment 1, drug × time interaction, post hoc per 30-min block
[40] = read-out: Ki nM (±SEM), [3H]prazocin, cloned human receptor
[41] = read-out: Ki nM (±SEM), [3H]clonidine, cloned human receptor

Chain of α1B (P35368 whole entry): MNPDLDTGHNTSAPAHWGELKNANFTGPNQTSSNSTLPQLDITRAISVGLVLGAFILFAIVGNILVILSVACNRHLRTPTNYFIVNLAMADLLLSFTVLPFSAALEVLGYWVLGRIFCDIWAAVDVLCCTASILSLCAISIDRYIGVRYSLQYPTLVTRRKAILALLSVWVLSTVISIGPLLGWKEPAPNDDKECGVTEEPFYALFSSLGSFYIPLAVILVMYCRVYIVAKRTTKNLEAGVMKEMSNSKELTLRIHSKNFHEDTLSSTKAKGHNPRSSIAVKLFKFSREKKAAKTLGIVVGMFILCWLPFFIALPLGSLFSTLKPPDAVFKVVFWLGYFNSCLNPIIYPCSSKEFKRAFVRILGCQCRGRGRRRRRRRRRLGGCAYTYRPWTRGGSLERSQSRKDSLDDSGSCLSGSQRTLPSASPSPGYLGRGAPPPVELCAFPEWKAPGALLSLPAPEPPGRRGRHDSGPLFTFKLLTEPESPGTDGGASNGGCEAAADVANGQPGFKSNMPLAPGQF
Chain of α1D (P25100 whole entry): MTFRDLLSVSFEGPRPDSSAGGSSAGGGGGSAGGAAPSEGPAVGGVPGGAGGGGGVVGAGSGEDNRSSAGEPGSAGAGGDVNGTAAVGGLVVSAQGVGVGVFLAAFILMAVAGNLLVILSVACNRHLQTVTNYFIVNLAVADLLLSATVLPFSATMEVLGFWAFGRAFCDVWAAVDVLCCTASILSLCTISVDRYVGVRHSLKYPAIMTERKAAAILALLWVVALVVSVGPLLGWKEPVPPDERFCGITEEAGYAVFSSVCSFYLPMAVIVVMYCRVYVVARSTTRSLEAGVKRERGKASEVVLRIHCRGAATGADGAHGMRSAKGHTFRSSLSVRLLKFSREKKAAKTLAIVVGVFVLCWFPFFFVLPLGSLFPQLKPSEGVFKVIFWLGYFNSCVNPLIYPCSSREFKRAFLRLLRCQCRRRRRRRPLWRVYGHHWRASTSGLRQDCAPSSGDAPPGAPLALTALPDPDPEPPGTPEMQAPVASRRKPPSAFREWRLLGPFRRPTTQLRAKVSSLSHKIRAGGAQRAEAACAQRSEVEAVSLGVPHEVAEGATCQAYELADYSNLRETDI
Chain of H1 (P35367 whole entry): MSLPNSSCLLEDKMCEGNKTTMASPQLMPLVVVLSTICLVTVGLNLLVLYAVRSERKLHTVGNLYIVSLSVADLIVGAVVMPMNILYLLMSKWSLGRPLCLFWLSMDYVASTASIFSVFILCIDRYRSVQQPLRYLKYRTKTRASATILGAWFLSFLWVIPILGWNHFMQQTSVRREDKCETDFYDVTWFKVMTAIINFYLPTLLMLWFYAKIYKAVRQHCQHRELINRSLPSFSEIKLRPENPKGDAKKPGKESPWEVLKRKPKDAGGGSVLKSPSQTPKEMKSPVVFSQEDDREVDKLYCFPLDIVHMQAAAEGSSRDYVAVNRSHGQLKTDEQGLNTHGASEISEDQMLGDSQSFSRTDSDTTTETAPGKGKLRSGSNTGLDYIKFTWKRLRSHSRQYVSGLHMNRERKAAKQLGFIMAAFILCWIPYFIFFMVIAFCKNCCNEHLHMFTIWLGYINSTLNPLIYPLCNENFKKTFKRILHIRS
Chain of Sigma-2 (Q5U3Y7 whole entry): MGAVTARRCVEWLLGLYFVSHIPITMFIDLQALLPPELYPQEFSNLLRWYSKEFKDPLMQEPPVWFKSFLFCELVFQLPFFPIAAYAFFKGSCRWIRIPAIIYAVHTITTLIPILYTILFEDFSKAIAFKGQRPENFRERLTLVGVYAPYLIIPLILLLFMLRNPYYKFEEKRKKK
Chain of SERT (P31645 whole entry): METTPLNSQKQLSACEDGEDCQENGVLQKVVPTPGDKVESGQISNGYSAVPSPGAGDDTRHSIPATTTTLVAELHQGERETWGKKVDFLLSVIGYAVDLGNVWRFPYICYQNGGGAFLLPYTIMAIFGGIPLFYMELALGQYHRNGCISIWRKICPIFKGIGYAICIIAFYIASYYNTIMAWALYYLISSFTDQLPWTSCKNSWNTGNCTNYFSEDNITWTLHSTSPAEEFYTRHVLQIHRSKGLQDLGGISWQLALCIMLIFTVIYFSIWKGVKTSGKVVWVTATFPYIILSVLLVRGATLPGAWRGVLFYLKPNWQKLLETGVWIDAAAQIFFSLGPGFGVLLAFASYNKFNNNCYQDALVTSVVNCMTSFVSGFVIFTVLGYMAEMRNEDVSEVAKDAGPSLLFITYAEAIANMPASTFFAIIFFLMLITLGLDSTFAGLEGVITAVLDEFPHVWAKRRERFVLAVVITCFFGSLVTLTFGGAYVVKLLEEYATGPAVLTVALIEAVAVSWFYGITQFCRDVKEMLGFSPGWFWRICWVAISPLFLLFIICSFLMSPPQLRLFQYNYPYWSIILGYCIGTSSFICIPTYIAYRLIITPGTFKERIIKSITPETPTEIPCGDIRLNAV
Chain of H2 (P25021 whole entry): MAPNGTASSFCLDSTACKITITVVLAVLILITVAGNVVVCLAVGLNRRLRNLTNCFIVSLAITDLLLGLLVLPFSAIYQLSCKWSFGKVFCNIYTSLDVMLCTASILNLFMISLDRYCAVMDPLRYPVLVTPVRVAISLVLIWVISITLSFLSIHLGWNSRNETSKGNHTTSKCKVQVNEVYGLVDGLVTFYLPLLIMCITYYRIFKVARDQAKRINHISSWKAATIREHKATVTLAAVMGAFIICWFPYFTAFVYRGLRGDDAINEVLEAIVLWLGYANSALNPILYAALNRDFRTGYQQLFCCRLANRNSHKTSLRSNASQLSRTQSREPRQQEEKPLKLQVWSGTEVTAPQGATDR
Chain of D3 (P19020 whole entry): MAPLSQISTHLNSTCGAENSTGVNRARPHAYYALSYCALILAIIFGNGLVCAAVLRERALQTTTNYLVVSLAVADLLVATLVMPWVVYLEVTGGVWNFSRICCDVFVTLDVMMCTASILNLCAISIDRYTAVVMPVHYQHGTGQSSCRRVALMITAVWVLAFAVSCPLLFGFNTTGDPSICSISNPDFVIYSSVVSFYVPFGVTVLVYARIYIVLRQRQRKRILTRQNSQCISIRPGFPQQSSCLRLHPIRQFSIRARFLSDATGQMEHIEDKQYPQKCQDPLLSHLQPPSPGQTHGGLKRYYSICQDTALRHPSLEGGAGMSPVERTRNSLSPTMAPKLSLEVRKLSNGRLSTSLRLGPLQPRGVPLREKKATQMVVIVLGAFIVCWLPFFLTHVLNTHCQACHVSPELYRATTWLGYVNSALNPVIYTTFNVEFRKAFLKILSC
Chain of α1A (P35348 whole entry): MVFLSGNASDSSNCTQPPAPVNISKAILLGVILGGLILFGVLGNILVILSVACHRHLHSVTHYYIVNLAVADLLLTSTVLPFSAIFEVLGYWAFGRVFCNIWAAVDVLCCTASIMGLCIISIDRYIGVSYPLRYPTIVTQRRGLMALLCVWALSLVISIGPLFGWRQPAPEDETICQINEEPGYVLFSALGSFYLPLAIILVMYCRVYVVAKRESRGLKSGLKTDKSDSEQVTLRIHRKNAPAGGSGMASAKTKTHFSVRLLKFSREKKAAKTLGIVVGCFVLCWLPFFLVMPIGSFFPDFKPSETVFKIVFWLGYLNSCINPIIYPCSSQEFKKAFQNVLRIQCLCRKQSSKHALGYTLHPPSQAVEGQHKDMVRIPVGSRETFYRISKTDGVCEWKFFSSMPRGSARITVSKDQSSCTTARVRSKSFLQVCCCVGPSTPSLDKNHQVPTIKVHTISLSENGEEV
Chain of α2A (P08913 whole entry): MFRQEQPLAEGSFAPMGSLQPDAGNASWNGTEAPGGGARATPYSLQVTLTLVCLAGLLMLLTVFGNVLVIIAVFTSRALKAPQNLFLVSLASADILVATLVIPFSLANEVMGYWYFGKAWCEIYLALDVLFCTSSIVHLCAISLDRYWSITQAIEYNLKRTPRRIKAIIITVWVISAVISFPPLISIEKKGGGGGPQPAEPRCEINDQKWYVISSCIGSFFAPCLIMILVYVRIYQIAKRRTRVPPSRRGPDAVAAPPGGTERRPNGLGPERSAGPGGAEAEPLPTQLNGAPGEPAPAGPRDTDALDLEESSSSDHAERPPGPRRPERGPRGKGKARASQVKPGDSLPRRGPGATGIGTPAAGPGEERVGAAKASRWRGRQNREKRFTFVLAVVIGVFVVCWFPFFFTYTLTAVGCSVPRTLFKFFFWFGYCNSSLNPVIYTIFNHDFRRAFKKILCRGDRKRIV
Chain of β2 (P07550 whole entry): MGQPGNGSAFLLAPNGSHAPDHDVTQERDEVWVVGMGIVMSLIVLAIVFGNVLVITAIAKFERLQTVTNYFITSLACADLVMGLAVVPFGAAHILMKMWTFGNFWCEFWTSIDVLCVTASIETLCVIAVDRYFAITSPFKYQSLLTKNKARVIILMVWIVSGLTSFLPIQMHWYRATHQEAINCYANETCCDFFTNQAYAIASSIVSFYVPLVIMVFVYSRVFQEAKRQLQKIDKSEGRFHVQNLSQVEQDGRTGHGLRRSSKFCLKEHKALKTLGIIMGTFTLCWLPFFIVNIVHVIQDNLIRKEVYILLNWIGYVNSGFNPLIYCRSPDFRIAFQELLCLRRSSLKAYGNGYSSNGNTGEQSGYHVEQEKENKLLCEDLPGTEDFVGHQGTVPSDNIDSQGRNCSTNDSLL
Chain of sigma-1 (Q99720 whole entry): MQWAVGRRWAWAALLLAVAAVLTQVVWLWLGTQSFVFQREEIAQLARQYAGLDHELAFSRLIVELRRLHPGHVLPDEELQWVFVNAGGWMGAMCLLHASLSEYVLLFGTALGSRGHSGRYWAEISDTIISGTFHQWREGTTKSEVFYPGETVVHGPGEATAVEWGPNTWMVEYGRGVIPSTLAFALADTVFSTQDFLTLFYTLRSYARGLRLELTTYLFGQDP

Compound COc1ccc2[nH]cc(CCN(C)C)c2c1.O=C(O)C(=O)O [5-MeO-DMT, 5-Methoxy-N, N-dimethyltryptamine oxalate] has a pKi [1] of 5.36, a pKi [2] of 5.66 and a pKi [3] of 6.36. It also gave a pKi [4] of 6.03, a pKi [5] of 6.69 and a pKi [6] of 5.57. The pKi [7] was less than 5.00, the pKi [8] was 5.12 and the pKi [9] was less than 5.00. It also gave a pKi [10] of 5.44, a pKi [11] of 5.43 and a pKi [12] of less than 5.00. It also gave a pKi [13] of less than 5.00, a pKi [14] of less than 5.00 and a pKi [15] of less than 5.00. The pKi [16] was less than 5.00, the pKi [17] was less than 5.00 and the pKi [18] was less than 5.00. The pKi [19] was less than 5.00, the pKi [20] was less than 5.00 and the pKi [21] was less than 5.00. It also gave a pKi [22] of less than 5.00, a pKi [23] of less than 5.00 and a pKi [24] of less than 5.00. It also gave a pKi [25] of less than 5.00, a pKi [26] of less than 5.00 and a pKi [27] of less than 5.00. It also gave a pKi [28] of less than 5.00, a pKi [29] of less than 5.00 and a pKi [30] of less than 5.00. The pKi [31] was less than 5.00, the pKi [32] was less than 5.00 and the “Effect on crossings (locomotor activity)” value ([33]; Experiment 1, 0.1 mg/kg s.c. after pargyline 10 mg/kg) was “reduced crossings during the first half-hour, but did not increase activity during the second half-hour”. The “Effect on spatial d” value ([33]; Experiment 1, 1.0 mg/kg s.c. after pargyline 10 mg/kg, second half-hour of session (p<0.01)) was “significantly reduced spatial d”, the “Effect on spatial d” value ([33]; Experiment 1, 0.01 and 0.1 mg/kg s.c. after pargyline 10 mg/kg) was “no effect on spatial d” and the “Effect on crossings (locomotor activity)” value ([33]; Experiment 1, 0.1 and 1.0 mg/kg s.c., vehicle-pretreated rats) was “reduced crossings”. For the same compound, the “Effect on spatial d” value [33, 39] was “post hoc analysis failed to confirm this for any specific 30-min block”, the “Effect on crossings (locomotor activity)” value ([33]; Experiment 3, 0.3 to 3.0 mg/kg s.c. alone, first 10 min of testing (p<0.01)) was “significantly reduced crossings” and the “Effect on spatial d” value ([33]; Experiment 3, 0.3 to 3.0 mg/kg s.c. alone, first or second half-hour, post hoc) was “failed to alter spatial d significantly”. For the same compound, the “Biphasic effects on locomotor activity” value ([33]; Experiment 3, alone, up to 3 mg/kg s.c.) was “did not induce biphasic effects on locomotor activity”, the pKi [34] was 7.05 and the “Active parenteral dose in humans” value [35] was 2 to 3 mg.
For CN(C)CCc1c[nH]c2ccc(O)cc12 [bufotenine, 5-hydroxy-DMT], the “Affinity for the 5-HT2A receptor relative to 5-MeO-DMT” value [36] is listed as 10 fold.
For C#CCN(C)Cc1ccccc1 [pargyline, pargyline hydrochloride], the “Effect on spatial d” value [33, 39] is given as “post hoc analysis failed to confirm this for any specific 30-min block”, the MAOA inhibition [37] is given as 78% and the MAOB inhibition [38] is given as 92%.
Compound COc1ccc2[nH]cc(CCN(C)C)c2c1 [α,α,β,β-tetradeutero-5-MeO-DMT, α,α,β,β-Tetradeutero-5-methoxy-N,N-dimethyltryptamine (2:1) fumarate] has a Ki [1, 40] of 1010 nM, a Ki [2, 40] of 841 nM and a Ki ([3]; read-out: Ki nM (±SEM), [125I]HEAT, cloned human receptor) of 202 nM. For the same compound, the Ki [4, 41] was 1870 nM, the Ki [5, 41] was 274 nM and the Ki ([6]; read-out: Ki nM (±SEM), [3H]CGP12177, cloned human receptor) was 4560 nM. The Ki ([7]; read-out: Ki nM (±SEM), [3H]N-methyl-spiperone, cloned rat receptor) was 7090 nM, the Ki ([8]; read-out: Ki nM (±SEM), [3H]pyrilamine, cloned human receptor) was greater than 10000 nM and the Ki ([9]; read-out: Ki nM (±SEM), [3H]tiotidine, cloned human receptor) was 7160 nM. The Ki ([10]; read-out: Ki nM (±SEM), [3H]citalopram, cloned human transporter) was 2760 nM and the Ki ([11]; read-out: Ki nM (±SEM), [3H]DTG, rat) was 7170 nM.
In the case of O=C(O)/C=C/C(=O)O.[2H]C([2H])(c1c[nH]c2ccc(OC)cc12)C([2H])([2H])N(C)C.[2H]C([2H])(c1c[nH]c2ccc(OC)cc12)C([2H])([2H])N(C)C [α,α,β,β-tetradeutero-5-MeO-DMT, α,α,β,β-Tetradeutero-5-methoxy-N,N-dimethyltryptamine (2:1) fumarate], the “Effect on spatial d” value ([33]; Experiment 2, 3.0 mg/kg s.c., first 30 min of the session (p<0.01)) was “significantly increased spatial d”, the “Effect on spatial d” value ([33]; Experiment 2, 3.0 mg/kg s.c., second 30 min of the session (p<0.01)) was “significantly reduced spatial d” and the “Effect on crossings (locomotor activity)” value ([33]; Experiment 2, 0.3, 1.0 and 3.0 mg/kg s.c., first 20 min of the session) was “significantly reduced crossings”. For the same compound, the “Delayed increase in locomotor activity” value ([33]; Experiment 2, 0.3 and 1.0 mg/kg s.c.) was “Neither of the lower doses tested (0.3 and 1.0 mg/kg) induced a delayed increase in activity”.
